Measured values as given in ChEMBL document CHEMBL1138849, “5-substituted tetrazoles as bioisosteres of carboxylic acids. Bioisosterism and mechanistic studies on glutathione reductase inhibitors as antimalarials” (J Med Chem, 2004).
Active and inactive are the calls of the source. The calls are words filed in the database; no cut-off is given here.

What was measured:
MRC5 = assay: Cytotoxicity against human diploid embryonic lung cell line hMRC-5 was observed at conc. upto 32 uM; (No cytotoxicity); type: functional, cell-based
[1] = biological target: Glutathione reductase (Plasmodium falciparum 3D7) (UniProt O15770); assay: Catalysis constant against Plasmodium falciparum glutathione reductase
In short: (§1)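 Recombinant human or P. falciparum GR run as a quinone reductase without GSSG. Mix: 100 mM phosphate pH 7.0, 200 mM KCl, 100 μM NADPH, 1% DMSO, enzyme, and naphthoquinone at 10 levels from 10 to 400 μM. NADPH oxidation read at 340 nm (ε 6.22 mM⁻¹ cm⁻¹). Steady-state rates fitted to Michaelis–Menten by nonlinear regression to give Km and Vmax; kcat and kcat/Km calculated.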

[2] = biological target: T1, Glutathione reductase, mitochondrial (Homo sapiens) (UniProt P00390); assay: Catalysis constant against human glutathione reductase; in short: as §1
T1 sequence (whole entry): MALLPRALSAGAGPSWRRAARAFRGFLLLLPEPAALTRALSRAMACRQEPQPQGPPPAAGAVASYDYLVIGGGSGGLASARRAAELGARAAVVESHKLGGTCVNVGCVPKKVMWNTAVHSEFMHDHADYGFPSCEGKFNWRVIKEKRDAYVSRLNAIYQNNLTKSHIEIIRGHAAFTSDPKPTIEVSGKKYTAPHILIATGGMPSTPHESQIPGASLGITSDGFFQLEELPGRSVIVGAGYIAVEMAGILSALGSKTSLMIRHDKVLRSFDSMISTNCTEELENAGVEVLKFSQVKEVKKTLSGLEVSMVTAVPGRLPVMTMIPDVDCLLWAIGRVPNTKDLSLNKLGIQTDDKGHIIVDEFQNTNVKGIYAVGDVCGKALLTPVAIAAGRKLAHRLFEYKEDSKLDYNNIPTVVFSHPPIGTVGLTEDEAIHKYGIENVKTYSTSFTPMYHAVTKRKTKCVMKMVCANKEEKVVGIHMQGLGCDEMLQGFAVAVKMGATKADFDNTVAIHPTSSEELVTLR

[3] = biological target: T1, Glutathione reductase, mitochondrial (Homo sapiens); assay: Ratio of Catalysis constant Michaelis-Menten constant of human glutathione reductase; in short: as §1
[4] = biological target: Glutathione reductase (Plasmodium falciparum 3D7) (UniProt O15770); assay: Ratio of Catalysis constant Michaelis-Menten constant of Plasmodium falciparum glutathione reductase; in short: as §1

Sequence of Glutathione reductase (Plasmodium falciparum 3D7) (O15770 whole entry): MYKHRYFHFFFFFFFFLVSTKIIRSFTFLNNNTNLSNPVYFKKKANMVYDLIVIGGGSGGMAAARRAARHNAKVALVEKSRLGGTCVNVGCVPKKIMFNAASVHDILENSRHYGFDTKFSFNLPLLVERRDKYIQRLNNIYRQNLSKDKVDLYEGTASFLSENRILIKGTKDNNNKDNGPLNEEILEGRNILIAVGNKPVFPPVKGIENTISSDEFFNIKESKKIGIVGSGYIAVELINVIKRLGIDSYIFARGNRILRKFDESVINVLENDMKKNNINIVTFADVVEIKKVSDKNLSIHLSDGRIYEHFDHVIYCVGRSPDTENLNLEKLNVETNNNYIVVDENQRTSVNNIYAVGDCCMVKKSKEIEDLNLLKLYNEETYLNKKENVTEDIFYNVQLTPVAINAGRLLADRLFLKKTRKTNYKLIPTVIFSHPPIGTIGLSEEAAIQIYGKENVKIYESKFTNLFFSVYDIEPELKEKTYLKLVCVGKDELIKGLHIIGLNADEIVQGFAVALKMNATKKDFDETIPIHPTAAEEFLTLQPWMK

SMILES | Cytotoxicity (MRC5) | further results
CC1=C(CCCc2nnnn2CCC#N)C(=O)c2ccccc2C1=O | inactive | –
CC1=C(CCCCCC(=O)OCCN(C)C)C(=O)c2ccccc2C1=O | inactive | –
CC1=C(CCCCC(=O)O)C(=O)c2ccccc2C1=O | inactive | –
CC1=C(CCCC(=O)NCCC#N)C(=O)c2ccccc2C1=O | inactive | –
CC1=C(CCCCCc2nnnn2CCC#N)C(=O)c2ccccc2C1=O | inactive | –
CC1=C(CCCCC(=O)NCCC#N)C(=O)c2ccccc2C1=O | inactive | –
CC1=C(CCCCc2nnnn2CCC#N)C(=O)c2ccccc2C1=O | inactive | –
CC1=CC(=O)c2ccccc2C1=O | – | K cat [1]: 0.16 s⁻¹; K cat [2]: 0.16 s⁻¹; K cat/Km [3]: 5330 M⁻¹ s⁻¹; K cat/Km [4]: 1990 M⁻¹ s⁻¹
CC1=C(CCCCCC(=O)NCCC#N)C(=O)c2ccccc2C1=O | inactive | –
CC1=C(CCCCCC(=O)O)C(=O)c2ccccc2C1=O | inactive | –
